Laboratory results from BindingDB's records for doi:10.1021/ml5002486 (National Institute of Diabetes and Digestive and Kidney …, 2014).

Tests used:
Adenosine receptor A2a [1] = target: T1, Adenosine receptor A2a (Homo sapiens, UniProt P29274); experiment: Displacement of [3H]4-[2-[7-amino-2-(2-furyl)-1,2,4-triazolo[1,5-a][1,3,5]triazin-5-yl-amino]ethylphenol from wild type human adenosine A2a receptor expressed in COS-7 cells assessed as radioligand Kd compound preincubated for 30 mins
In short: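 WT, K150A or K153A human A2A receptor was transiently transfected into COS-7 cells. Membranes were preincubated with or without compound, then washed. Saturation binding used antagonist radioligand [3H]7, with nonspecific binding defined by 10 μM NECA. Kd (nM) and Bmax (pmol/mg protein) were derived from the saturation curves.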
Target sequence in this assay (P29274 whole entry): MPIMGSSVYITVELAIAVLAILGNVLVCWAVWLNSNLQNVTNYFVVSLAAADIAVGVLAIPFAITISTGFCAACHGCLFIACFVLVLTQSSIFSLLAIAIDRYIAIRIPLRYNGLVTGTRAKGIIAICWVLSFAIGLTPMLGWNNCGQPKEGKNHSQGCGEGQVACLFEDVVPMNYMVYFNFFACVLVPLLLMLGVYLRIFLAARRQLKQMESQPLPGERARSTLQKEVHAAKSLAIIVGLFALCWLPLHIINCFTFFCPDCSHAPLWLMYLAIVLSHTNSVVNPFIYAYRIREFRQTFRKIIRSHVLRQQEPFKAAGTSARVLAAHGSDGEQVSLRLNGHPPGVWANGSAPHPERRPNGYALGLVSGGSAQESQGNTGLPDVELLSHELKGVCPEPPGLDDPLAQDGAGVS

Adenosine receptor A2a [2] = target: T1, Adenosine receptor A2a; experiment: Displacement of [3H]4-[2-[7-amino-2-(2-furyl)-1,2,4-triazolo[1,5-a][1,3,5]triazin-5-yl-amino]ethylphenol from human adenosine A2a receptor K150A mutant expressed in COS-7 cells assessed as radioligand Kd compound preincubated for 30 mins
Target sequence in this assay (P29274 whole entry, looked up): as the sequence (P29274 whole entry) above

Adenosine receptor A2a [3] = target: T1, Adenosine receptor A2a; experiment: Displacement of [3H]4-[2-[7-amino-2-(2-furyl)-1,2,4-triazolo[1,5-a][1,3,5]triazin-5-yl-amino]ethylphenol from wild type human adenosine A2a receptor expressed in HEK293 cells assessed as radioligand Kd compound preincubated for 30 mins
Target sequence in this assay (P29274 whole entry): as above

Question: `CCNC(=O)[C@H]1O[C@@H](n2cnc3c(N)nc(NCCc4ccc(CCC(=O)Nc5ccc(OC(C)=O)c([N+](=O)[O-])c5)cc4)nc32)[C@H](O)[C@@H]1O` was tested. Which Kd (Adenosine receptor A2a [1]) did it give?
Answer: 2.2 nM

Question: And the Kd (Adenosine receptor A2a [2])?
Answer: 3.17 nM

Question: What about the Kd (Adenosine receptor A2a [3]) of the same compound?
Answer: 5 nM

Question: Which Kd (Adenosine receptor A2a [3]) does the source give for `CCNC(=O)[C@H]1O[C@@H](n2cnc3c(N)nc(NCCc4ccc(CCC(=O)Nc5ccc(OC(=O)CCCCN=[N+]=[N-])c([N+](=O)[O-])c5)cc4)nc32)[C@H](O)[C@@H]1O` here?
Answer: 3.2 nM
